Rows were chosen to be rich in hits. Some 2% of all compounds tested hit in one or more screens of this group.
FID counter – fluorescent intercalator displacement, NS3 helicase counter-screen; DNA fluorescent intercalator displacement, fluorescence; inhibition, % at 7.9 µM; actives 0.17% (n = 290,000); AID 1845; in the data active = inhibition above about 37%;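 also: 0% = vehicle and 100% = reference compound; higher means more ethidium bromide displaced from hairpin DNA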
PABP polyA inh – blocks human PABP binding to poly(A) RNA. P11940. fluorescence polarization. actives 1% (n = 290,000). inhibition, % at 35 µM. AID 2014;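 also: calls also rest on retests at 20 µM and on dose response follow-up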
eIF4H inh – inhibitors of RNA binding by human eIF4H | eIF4H fluorescence polarization binding assay | inhibition, % at 35 µM | actives 0.94% (n = 290,000) | Q15056;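 also: calls also rest on retests at 20 µM and on dose response follow-up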
HCV NS3 hel inh – HCV NS3 helicase inhibition | inhibition, % at 10.9 µM | actives 0.56% (n = 290,000) | AID 1800 | NS3 helicase DNA unwinding, Cy5 molecular beacon fluorescence;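 active = inhibition above the mean of all tested compounds plus 3 SD, set per campaign, cut at about 35% in these data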;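 also: 0% = DMSO wells and 100% = thioflavine S control wells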
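Assay system: hepatitis C virus NS3 helicase domain fragment enzyme. Also added: annealed dual-labelled DNA beacon duplex, ATP-started. Timing: 1 h reaction at 25 °C, ATP-initiated. Technique: Cy5 fluorescence at 0 and 60 min, beacon hairpin quenching. Evaluation: % inhibition of unwinding. Replication: one well per compound.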
PABP1 MLLE inh – blocks PAM2 peptide binding to the PABP1 MLLE domain | P11940 | GST-MLLE / FITC-PAM2 fluorescence polarization | inhibition, % at 20 µM | actives 0.36% (n = 360,000); in the data active = inhibition above about 35%, passing the limit was not always enough;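 also: plate controls were DMSO wells with GST-MLLE for no effect and wells lacking GST-MLLE protein for full effect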
core dimer inh – HCV core protein dimerization inhibition; actives 0.33% (n = 300,000); inhibition, % at 5 µM; TR-FRET GST/Flag-core106 dimerization, 1536-well; AID 1899;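 active = inhibition above the mean of all tested compounds plus 3 SD, set per screening campaign, cut at about 45% in these data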
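System: GST/Flag-tagged HCV core106 proteins. Incubation: compound-protein-antibody incubation 4 h at 22.5 °C. Technique: HTRF with 340 nm excitation, 617/671 nm emission. Medium: KF-containing HEPES buffer, pH 7.45, DTT, CHAPS, BSA. Read-out: inhibition (%) from 671 over 617 nm ratio. Also added: Eu(K)-anti-GST 90 ng/mL plus XL665-anti-Flag 1 µg/mL.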
* marks the source's active call; other numbers are inactive results; i = inactive; ? = inconclusive; / = no result shown; + = active, no number. Unless noted, no rule for the calls is given here.

SMILES | FID counter | PABP polyA inh | eIF4H inh | HCV NS3 hel inh | PABP1 MLLE inh | core dimer inh
O=S(=O)(c1cccs1)N1CN(Cc2ccccc2)c2nc3ccccc3nc21 | -5 | 0 | 11 | -2 | -17 | 7
CCSc1nc(N2CCOCC2)c2c(c1C#N)CC(C)(C)N(C)C2 | 2 | 110 | 96 | 3 | 15 | 0
COCCC(=O)N1CCOCC1c1cc(C(=O)NCc2ccccc2)no1 (stereo unspecified) | / | / | / | / | 3 | /
S=c1[nH]nc(-c2ccncc2)n1/N=C/C=C/c1ccco1 | -9 | 94* | 96* | 29 | -1 | 0
CCc1nc2c(OCc3ccc(C#N)cc3)cccn2c1N(C)C(=O)c1cccs1 | / | / | / | / | 5 | /
CCCCC(CCC(=O)O)(C(=O)OCC)c1csc(Nc2ccccc2)n1 (stereo unspecified) | -48 | -7 | -9 | 31 | 2 | 1
C=CCn1c(SCC(=O)c2cc(C)n(C(C)COC)c2C)nc2sc(C)c(C)c2c1=O (stereo unspecified) | -3 | 4 | -13 | 10 | 40* | 4
CCCCn1c(=O)[nH]c2nc3cc(NC(C)=O)ccc3nc2c1=O | -1 | 58* | 98* | 25 | 59 | 0
COc1ccc(OC)c(/C=C2\SC(=S)N(NS(=O)(=O)c3ccccc3)C2=O)c1 | -21 | -5 | -5 | 33 | -19 | -2
C=C(C)CN(CC)c1nc(N)c2c(N)nc3c(c2c1C#N)CC(=O)N3C12CC3CC(CC(C3)C1)C2 | -4 | 62* | 76* | -15 | -14 | 42
CC(C)c1nc(SCC(=O)Nc2nc3c(s2)CCCC3)c2ccccc2n1 | -14 | 0 | -6 | -35 | 22 | 19
C=CCn1c(-c2cc3cccc(OC)c3o2)n[nH]c1=S | -20 | + | ? | -5 | -11 | 0
COc1ccc(OCc2cc(C(=O)N3CCC(c4ccccc4)CC3)no2)c(Cl)c1 | -32 | -1 | 0 | -11 | 3 | 8
O=C(Cn1cnnn1)Nc1cccc(S(=O)(=O)N2CCCCC2)c1 | 4 | 72 | 19* | -5 | -3 | 0
Cc1ccccc1NC(=O)CSc1nnc(-c2ccco2)n1N | / | / | / | / | 33 | -1
NC(=O)[C@@H]1CCCNc2c(I)cc([N+](=O)[O-])cc2C(=O)N[C@@H](CCCN=C(N)N)C(=O)N[C@@H](CCCN=C(N)N)C(=O)N1 | 47* | 1 | 20 | -70 | / | -9
CCNC(=O)C1(C)CCCN(C(=O)c2ccc3c(c2)C(C)(C)CCC3(C)C)C1 (stereo unspecified) | / | / | / | / | -11 | /
COc1ccc(C(=O)N/C(=C/c2ccco2)C(=O)NCc2ccco2)cc1 | -9 | 8 | 2 | 3 | 1 | 0
CCN(C(=O)CN1CCCc2ccccc21)c1c(N)n(Cc2ccccc2)c(=O)[nH]c1=O | / | 109* | 99* | / | / | /
C#CCOCCOCCOCCNc1nc(N2CCN(C(=O)[C@H](Cc3cc4ccccc4[nH]3)n3cc([C@@H](N)C(C)CC)nn3)CC2)nc(N2CCN(C(=O)[C@H](CCCCN)n3cc([C@@H](N)CO)nn3)CC2)n1 (stereo partly specified) | 55* | 20 | 19 | -67 | / | -11
Cc1cccc(NCCC#N)c1 | -7 | + | 79 | 7 | -7 | -6
CC(C)(C)c1ccc(C(=O)NCc2nnc(SCC(=O)NCc3ccco3)o2)cc1 | -26 | 11 | 52* | 4 | -25 | 0
O=C(COC(=O)C1CC2C=CC1C2)Nc1c(Br)cc([N+](=O)[O-])cc1Br (stereo unspecified) | / | / | / | / | 9 | /
N#C/C(=C\c1cn(CC(=O)N2CCCCC2)c2ccccc12)C(=O)NCc1ccc2c(c1)OCO2 | -26 | 83* | 62* | 2 | -6 | 1
O=C1/C(=C\c2ccco2)SC(=S)N1Cc1ccccc1 | 0 | 38* | 76* | 26 | 6 | 6
Nc1nc2c(ncn2[C@@H]2O[C@H](CNCc3cnc(N4CCOCC4)nc3)[C@@H](O)[C@H]2O)c(=O)[nH]1 | / | / | / | / | -5 | /
COC(=O)c1ccccc1NC(=O)c1noc2c1CCC2 | / | 56* | 83* | / | 22 | 20
O=C(CSc1nc(O)c(Cc2ccccc2)c(=O)[nH]1)Nc1ccccc1 | -4 | -7 | 1 | 0 | 43* | -2
O=[N+]([O-])c1ccc(N2CCNCC2)cc1Sc1nc2ccccc2[nH]1 | 40* | -6 | -3 | -21 | -3 | 2
